Test results from article PMC8448912 (ChemMedChem, 2021).

Assays:
Assay type in all cases: cell-based
[1] = test system: MDA-MB-231 (Breast); experiment: MTT antiproliferative assay, 72 h; settings: Homo sapiens, MDA-MB-231, 72 h, read-out: IC50 values
How it was run: (§1)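 Human cancer cell lines (breast MDA-MB-231 and MCF-7, ovarian A2780, colorectal Caco-2 and HT-29) exposed to test compound for 72 h. Growth measured by MTT assay. IC50 values reported as mean ± SDM, n = 3.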

[2] = test system: MCF-7 (Breast); experiment: MTT antiproliferative assay, 72 h; settings: Homo sapiens, MCF7, 72 h, read-out: IC50 values
How it was run: as §1

[3] = test system: A2780 (Ovary); experiment: MTT antiproliferative assay, 72 h; settings: Homo sapiens, A2780, 72 h, read-out: IC50 values
How it was run: as §1

[4] = test system: Caco-2 (Colon); experiment: MTT antiproliferative assay, 72 h; settings: Homo sapiens, Caco-2, 72 h, read-out: IC50 values
How it was run: as §1

[5] = test system: HT-29 (Colon); experiment: MTT antiproliferative assay, 72 h; settings: Homo sapiens, HT-29, 72 h, read-out: IC50 values
How it was run: as §1

[6] = test system: MRC-5 (Normal lung); experiment: MTT antiproliferative assay, 72 h; settings: Homo sapiens, MRC5, 72 h, read-out: IC50 values
[7] = test system: panel of breast, ovarian and colorectal cancer cells; experiment: antiproliferative activity in the panel of cell lines; settings: read-out: IC50 values in this screen
How it was run: as §1

`CC(=O)N(O)CCCCCNC(=O)CCC(=O)N(O)CCCCCNC(=O)CCC(=O)N(O)CCCCCN` [DFO, desferrioxamine] gave an IC50 [1] of 5.8 ± 0.4 µM, an IC50 [2] of 21 ± 2 µM and an IC50 [3] of 3.83 ± 0.02 µM. For the same compound, the IC50 [4] was 3.7 ± 0.3 µM, the IC50 [5] was 2.4 ± 0.1 µM and the IC50 [6] was 9 ± 1 µM. For the same compound, the IC50 [7] was 2 to 20 µM.
